Assay results taken from ChEMBL document CHEMBL3124806, “Imidazopyridine-fused [1,3]-diazepinones: synthesis and antiproliferative activity” (Eur J Med Chem, 2014).

How the values were obtained:
[1] = test system: DU-145; experiment: Cytotoxicity against human DU145 cells assessed as cell growth at 10 uM after 48 hrs by SRB assay relative to untreated control; assay type: functional; conditions: DU-145, 48 h, read-out: Activity
Summary of the method: (§1)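 NCI-60 panel screen at a single concentration of 10 μM with 48 h incubation. Cell density measured by sulforhodamine B protein-binding dye and read spectrophotometrically. Growth expressed as percent of untreated control cells.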

[2] = Cytotoxicity against human NCI-ADR-RES cells assessed as cell growth at 10 uM after 48 hrs by SRB assay relative to untreated control; assay type: functional; conditions: read-out: Activity
Summary of the method: (§2)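 NCI-60 one-dose screen: each agent added at 10 µM, cultures incubated 48 h. Endpoint by sulforhodamine B protein-binding dye read spectrophotometrically; growth expressed as percent of untreated control cells.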

[3] = test system: CCRF-CEM; experiment: Cytotoxicity against human CCRF-CEM cells assessed as cell growth at 10 uM after 48 hrs by SRB assay relative to untreated control; assay type: functional; conditions: read-out: Activity; summary of the method: as §1
[4] = test system: HOP-92; experiment: Cytotoxicity against human HOP92 cells assessed as cell growth at 10 uM after 48 hrs by SRB assay relative to untreated control; assay type: functional; conditions: HOP-92, 48 h, read-out: Activity; summary of the method: as §1
[5] = test system: SF-539; experiment: Cytotoxicity against human SF539 cells assessed as cell growth at 10 uM after 48 hrs by SRB assay relative to untreated control; assay type: functional; conditions: SF-539, 48 h, read-out: Activity; summary of the method: as §2
[6] = test system: Malme-3M; experiment: Cytotoxicity against human MALME-3M cells assessed as cell growth at 10 uM after 48 hrs by SRB assay relative to untreated control; assay type: functional; conditions: read-out: Activity; summary of the method: as §1
[7] = test system: SF-295; experiment: Cytotoxicity against human SF295 cells assessed as cell growth at 10 uM after 48 hrs by SRB assay relative to untreated control; assay type: functional; conditions: SF-295, 48 h, read-out: Activity; summary of the method: as §2
[8] = species on record: Ovis aries; experiment: Inhibition of sheep brain tubulin polymerization at 100 uM after 40 mins by DAPI staining-based fluorescence assay
Summary of the method: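 Microtubular protein was purified from sheep brain by two assembly/disassembly cycles (37 °C/0 °C) in MES buffer (100 mM MES pH 6.6, 1 mM EGTA, 0.5 mM MgCl₂). Compound in DMSO was added to 10 µM tubulin with 10 µM DAPI and incubated 40 min at RT. GTP (1 mM) was then added, and assembly was followed by DAPI fluorescence at 37 °C.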

[9] = test system: HCT-116; experiment: Cytotoxicity against human HCT116 cells assessed as cell growth at 10 uM after 48 hrs by SRB assay relative to untreated control; assay type: functional; conditions: HCT-116, 48 h, read-out: Activity; summary of the method: as §1
[10] = test system: HCC 2998; experiment: Cytotoxicity against human HCC2998 cells assessed as cell growth at 10 uM after 48 hrs by SRB assay relative to untreated control; assay type: functional; conditions: HCC 2998, 48 h, read-out: Activity; summary of the method: as §1
[11] = Cytotoxicity against human OVCAR4 cells assessed as cell growth at 10 uM after 48 hrs by SRB assay relative to untreated control; assay type: functional; conditions: OVCAR-4, 48 h, read-out: Activity; summary of the method: as §2
[12] = test system: HL-60(TB); experiment: Cytotoxicity against human HL-60(TB) cells assessed as cell growth at 10 uM after 48 hrs by SRB assay relative to untreated control; assay type: functional; conditions: HL-60, 48 h, read-out: Activity
Summary of the method: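 NCI-60 human tumour cell line panel; a single 10 µM concentration was added to the cultures and incubated 48 h. Endpoint was sulforhodamine B protein-binding dye read spectrophotometrically, with growth reported as percent of untreated control cells.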

[13] = test system: SK-OV-3; experiment: Cytotoxicity against human SKOV3 cells assessed as cell growth at 10 uM after 48 hrs by SRB assay relative to untreated control; assay type: functional; conditions: SK-OV-3, 48 h, read-out: Activity
Summary of the method: (§3)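 NCI-60 single-dose screen. Compounds were added to the cultures at 10 μM and incubated for 48 h. The end point was sulforhodamine B protein staining read spectrophotometrically. Growth is reported as percent of untreated control cells.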

[14] = test system: SK-MEL-2; experiment: Cytotoxicity against human SK-MEL-2 cells assessed as cell growth at 10 uM after 48 hrs by SRB assay relative to untreated control; assay type: functional; conditions: SK-MEL-2, 48 h, read-out: Activity; summary of the method: as §2
[15] = test system: A498; experiment: Cytotoxicity against human A498 cells assessed as cell growth at 10 uM after 48 hrs by SRB assay relative to untreated control; assay type: functional; conditions: A498, 48 h, read-out: Activity; summary of the method: as §1
[16] = test system: M14; experiment: Cytotoxicity against human M14 cells assessed as cell growth at 10 uM after 48 hrs by SRB assay relative to untreated control; assay type: functional; conditions: M14, 48 h, read-out: Activity; summary of the method: as §1
[17] = test system: RPMI-8226; experiment: Cytotoxicity against human RPMI8226 cells assessed as cell growth at 10 uM after 48 hrs by SRB assay relative to untreated control; assay type: functional; conditions: RPMI-8226, 48 h, read-out: Activity; summary of the method: as §2
[18] = test system: SK-MEL-5; experiment: Cytotoxicity against human SK-MEL-5 cells assessed as cell growth at 10 uM after 48 hrs by SRB assay relative to untreated control; assay type: functional; conditions: SK-MEL-5, 48 h, read-out: Activity; summary of the method: as §3
[19] = test system: MDA-MB-435; experiment: Cytotoxicity against human MDA-MB-435 cells assessed as cell growth at 10 uM after 48 hrs by SRB assay relative to untreated control; assay type: functional; conditions: MDA-MB-435, 48 h, read-out: Activity; summary of the method: as §2
[20] = test system: NCI-H23; experiment: Cytotoxicity against human NCI-H23 cells assessed as cell growth at 10 uM after 48 hrs by SRB assay relative to untreated control; assay type: functional; conditions: NCI-H23, 48 h, read-out: Activity; summary of the method: as §2
[21] = test system: A549; experiment: Cytotoxicity against human A549 cells assessed as cell growth at 10 uM after 48 hrs by SRB assay relative to untreated control; assay type: functional; conditions: A549, 48 h, read-out: Activity; summary of the method: as §1
[22] = test system: SF-268; experiment: Cytotoxicity against human SF268 cells assessed as cell growth at 10 uM after 48 hrs by SRB assay relative to untreated control; assay type: functional; conditions: SF-268, 48 h, read-out: Activity; summary of the method: as §2
[23] = test system: T47D; experiment: Cytotoxicity against human T47D cells assessed as cell growth at 10 uM after 48 hrs by SRB assay relative to untreated control; assay type: functional; conditions: read-out: Activity; summary of the method: as §3
[24] = test system: IGROV-1; experiment: Cytotoxicity against human IGROV1 cells assessed as cell growth at 10 uM after 48 hrs by SRB assay relative to untreated control; assay type: functional; conditions: IGROV-1, 48 h, read-out: Activity; summary of the method: as §1
[25] = test system: SN12C; experiment: Cytotoxicity against human SN12C cells assessed as cell growth at 10 uM after 48 hrs by SRB assay relative to untreated control; assay type: functional; conditions: read-out: Activity; summary of the method: as §3
[26] = Cytotoxicity against human Hs578T cells assessed as cell growth at 10 uM after 48 hrs by SRB assay relative to untreated control; assay type: functional; conditions: Hs-578T, read-out: Activity; summary of the method: as §1
[27] = test system: TK-10; experiment: Cytotoxicity against human TK10 cells assessed as cell growth at 10 uM after 48 hrs by SRB assay relative to untreated control; assay type: functional; conditions: TK-10, 48 h, read-out: Activity; summary of the method: as §3
[28] = test system: HOP-62; experiment: Cytotoxicity against human HOP62 cells assessed as cell growth at 10 uM after 48 hrs by SRB assay relative to untreated control; assay type: functional; conditions: HOP-62, 48 h, read-out: Activity; summary of the method: as §1
[29] = test system: SK-MEL-28; experiment: Cytotoxicity against human SK-MEL-28 cells assessed as cell growth at 10 uM after 48 hrs by SRB assay relative to untreated control; assay type: functional; conditions: SK-MEL-28, 48 h, read-out: Activity; summary of the method: as §3

| SMILES | growth at 10 µM [1] | growth at 10 µM [2] | growth at 10 µM [3] | growth at 10 µM [4] | growth at 10 µM [5] | growth at 10 µM [6] | growth at 10 µM [7] | inhibition [8] | growth at 10 µM [9] | growth at 10 µM [10] | growth at 10 µM [11] | growth at 10 µM [12] | growth at 10 µM [13] | growth at 10 µM [14] | growth at 10 µM [15] | growth at 10 µM [16] | growth at 10 µM [17] | growth at 10 µM [18] | growth at 10 µM [19] | growth at 10 µM [20] | further results |
| --- | --- | --- | --- | --- | --- | --- | --- | --- | --- | --- | --- | --- | --- | --- | --- | --- | --- | --- | --- | --- | --- |
| C[C@H]1NC(c2ccc(Br)cc2)=Nc2nc3ccccn3c2C1=O | 108% | 95.7% | 96.9% | 66.6% | 95.5% | 101% | 96.9% | 26% | 90.2% | 112% | 111% | 91.1% | 97.8% | 81.8% | 87.6% | 99.2% | 91% | 94.2% | 95.4% | 90.7% | growth at 10 µM [21]: 99.6%; growth at 10 µM [22]: 99.8%; growth at 10 µM [23]: 85%; growth at 10 µM [24]: 81.1%; growth at 10 µM [25]: 94.6%; growth at 10 µM [26]: 86.5%; growth at 10 µM [27]: 98.3%; growth at 10 µM [28]: 69.8%; growth at 10 µM [29]: 97.5% |
| Cc1ccc(C2=Nc3nc4ccccn4c3C(=O)[C@H](C)N2)cc1 | 112% | 79.6% | 85.2% | 66.3% | 90% | 82.6% | 87.4% | 16% | 91.1% | 104% | 88.7% | 87.5% | 90.2% | 69.5% | 99.1% | 87% | 88.6% | 81.7% | 25.7% | 85% | growth at 10 µM [21]: 92.9%; growth at 10 µM [22]: 99.7%; growth at 10 µM [23]: 103%; growth at 10 µM [24]: 70.9%; growth at 10 µM [25]: 93.9%; growth at 10 µM [26]: 94.8%; growth at 10 µM [27]: 96%; growth at 10 µM [28]: 62.9%; growth at 10 µM [29]: 88.9% |
